{"data": "Experimental data gathered from unrelated publications", "organism": "Staphylococcus epidermidis", "note": "Compare with care: the assays were run in different laboratories."}
{"Compound": "O=C1NC(=S)S/C1=C\\c1ccc(-c2ccc(N(c3ccccc3)c3ccccc3)cc2)c2ccccc12", "assay": "microbial growth, broth dilution", "test system": "ATCC12228", "quantity": "MIC", "result": "1000 µg/mL"}
{"Compound": "CO[C@@H](C(N)=O)[C@H](NC(=O)c1ccc(NC(=O)c2ccc(C#N)cc2)cc1)C(=O)Nc1ccc(C(=O)Nc2ccc(C(=O)Nc3ccc(C(=O)O)cc3)c(O)c2OC(C)C)cc1", "assay": "microbial growth", "test system": "DSM28765", "quantity": "MIC", "result": "≤ 0.03 µg/mL"}
{"Compound": "CC1(C)S[C@@H]2[C@H](NC(=O)[C@H](N)c3ccccc3)C(=O)N2[C@H]1C(=O)O", "assay": "microbial growth, agar dilution", "test system": "ATCC12228", "conditions": "26.93 µM", "quantity": "inhibition", "result": "100%"}
{"Compound": "C/C(=C\\c1ccc(C#N)cc1)C(=O)Nc1ccc(C(=O)N[C@@H](CC(N)=O)C(=O)Nc2ccc(C(=O)Nc3ccc(C(=O)Nc4ccc(C(=O)O)cc4)c(O)c3OC(C)C)cc2)cc1", "assay": "microbial growth", "test system": "DSM28765", "quantity": "MIC", "result": "≤ 0.03 µg/mL"}
{"Compound": "O=C(O)CN1C(=O)/C(=C/c2c3ccccc3c(-c3ccc(N(c4ccccc4)c4ccccc4)cc3)c3ccccc23)SC1=S", "assay": "microbial killing, broth dilution", "test system": "ATCC12228", "quantity": "MBC", "result": "> 1000 µg/mL"}
{"Compound": "N#CC(=Cc1ccccc1O)C1=NC(=O)C(=Cc2cn(-c3ccccc3)nc2-c2ccccc2)S1", "assay": "microbial killing, broth dilution", "quantity": "MBC", "result": "0.25 µg/mL"}
{"Compound": "O=[N+]([O-])c1ccc2c(N=Nc3c(O)ccc4ccccc34)c(O)cc(S(=O)(=O)O)c2c1", "assay": "microbial growth, broth dilution", "conditions": "24 h", "quantity": "MIC50", "result": "250 µM"}
{"Compound": "O=C1NC(=S)N/C1=C\\c1ccc(-c2ccc(N(c3ccccc3)c3ccccc3)cc2)c2ccccc12", "assay": "microbial growth, broth dilution", "test system": "ATCC12228", "quantity": "MIC", "result": "> 1000 µg/mL"}
{"Compound": "O=S(=O)(O)c1cc(O)c(N=Nc2ccc3ccccc3c2O)c2ccccc12", "assay": "microbial growth, broth dilution", "conditions": "24 h", "quantity": "MIC50", "result": "63 µM"}
{"Compound": "CC(C)Oc1c(NC(=O)c2ccc(NC(=O)[C@H](CC(N)=O)NC(=O)c3ccc(NC(=O)c4ccc(C#N)cc4)cc3)cc2)ccc(C(=O)Nc2ccc(C(=O)O)cc2)c1O", "assay": "microbial growth", "test system": "DSM28765", "quantity": "MIC", "result": "≤ 0.03 µg/mL"}
{"Compound": "CN(C)[C@@H]1C(O)=C(C(N)=O)C(=O)[C@@]2(O)C(O)=C3C(=O)c4c(O)cccc4[C@@](C)(O)[C@H]3C[C@@H]12", "assay": "microbial growth, broth dilution", "test system": "12228", "quantity": "MIC", "result": "100 µM"}
{"Compound": "O=C1NC(=S)N/C1=C\\c1ccc(-c2ccc(N(c3ccccc3)c3ccccc3)cc2)cc1", "assay": "microbial growth, broth dilution", "test system": "ATCC12228", "quantity": "MIC", "result": "> 1000 µg/mL"}
{"Compound": "Cc1c(NC(=O)CC2=NC(=O)CS2)c(=O)n(-c2ccccc2)n1C", "assay": "microbial killing, broth dilution", "quantity": "MBC", "result": "1 µg/mL"}
{"Compound": "CC(C)Oc1c(NC(=O)c2ccc(NC(=O)c3ccc(NC(=O)[C@H](CC(N)=O)NC(=O)c4ccc(NC(=O)c5ccc(C#N)cn5)cc4)cc3)c(OC(C)C)c2O)ccc(C(=O)O)c1O", "assay": "microbial growth", "test system": "DSM28765", "quantity": "MIC", "result": "≤ 0.03 µg/mL"}
